Experimental findings from ChEMBL document CHEMBL4346662, “Synthesis of novel 7-azaindole derivatives containing pyridin-3-ylmethyl dithiocarbamate moiety as potent PKM2 activators and PKM2 nucleus translocation inhibitors” (Eur J Med Chem, 2019) are described below.

SMILES strings stand for the structures. Calls of active or inactive are those of the source. No cut-off for these calls is given here. Some results are limits rather than exact numbers.

For experiment [1], the target named is T1, Pyruvate kinase PKM (Homo sapiens, UniProt P14618). The experiment is described as follows: Activation of human recombinant His-tagged PKM2 expressed in Escherichia coli using PEP as substrate measured at 30 sec between 3 and 6 mins in presence of […] by fluorescent pyruvate kinase-lactate dehydrogenase coupled assay. The gist of the method: (§1)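 Pyruvate kinase activity read by fluorescent pyruvate kinase–lactate dehydrogenase coupled assay; AC50 and maximal activation are means of at least two determinations.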
Target sequence in this assay (P14618 whole entry): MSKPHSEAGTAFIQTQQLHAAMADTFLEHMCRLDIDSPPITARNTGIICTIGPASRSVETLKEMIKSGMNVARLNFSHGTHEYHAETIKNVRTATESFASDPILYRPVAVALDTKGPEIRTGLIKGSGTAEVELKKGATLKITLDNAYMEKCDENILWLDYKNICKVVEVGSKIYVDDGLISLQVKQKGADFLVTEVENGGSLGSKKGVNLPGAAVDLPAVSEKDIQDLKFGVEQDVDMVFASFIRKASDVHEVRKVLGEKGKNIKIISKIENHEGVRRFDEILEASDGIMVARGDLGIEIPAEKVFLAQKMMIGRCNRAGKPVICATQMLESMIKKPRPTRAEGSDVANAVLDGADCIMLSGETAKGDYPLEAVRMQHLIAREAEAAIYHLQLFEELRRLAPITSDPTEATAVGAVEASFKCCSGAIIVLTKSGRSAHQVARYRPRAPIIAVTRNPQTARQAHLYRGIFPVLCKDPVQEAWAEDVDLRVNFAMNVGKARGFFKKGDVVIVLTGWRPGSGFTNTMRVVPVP

In experiment [2] the target is T1, Pyruvate kinase PKM. The experiment is described as follows: Activation of human recombinant His-tagged PKM2 expressed in Escherichia coli assessed as maximal activity using PEP as substrate measured at 30 sec between 3 and 6 mins in presence of […] by fluorescent pyruvate kinase-lactate dehydrogenase coupled assay relative to control. The gist of the method:
as §1
Target sequence in this assay (P14618 2-531 limits assumed): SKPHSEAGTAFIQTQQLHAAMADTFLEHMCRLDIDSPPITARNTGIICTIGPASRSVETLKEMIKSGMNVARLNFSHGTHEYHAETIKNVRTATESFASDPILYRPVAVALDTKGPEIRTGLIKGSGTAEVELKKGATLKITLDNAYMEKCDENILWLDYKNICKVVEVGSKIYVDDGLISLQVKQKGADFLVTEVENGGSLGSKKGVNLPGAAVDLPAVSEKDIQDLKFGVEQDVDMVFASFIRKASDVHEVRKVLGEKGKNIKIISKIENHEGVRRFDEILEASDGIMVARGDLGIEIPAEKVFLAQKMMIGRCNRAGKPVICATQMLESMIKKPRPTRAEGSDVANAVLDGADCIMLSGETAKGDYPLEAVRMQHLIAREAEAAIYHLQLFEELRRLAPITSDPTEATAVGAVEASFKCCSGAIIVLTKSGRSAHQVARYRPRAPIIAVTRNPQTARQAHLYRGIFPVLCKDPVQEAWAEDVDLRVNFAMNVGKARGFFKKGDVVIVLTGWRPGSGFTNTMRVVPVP

The subject of a further experiment is NCI-H1299. The experiment is described as follows: Antiproliferative activity against human H1299 cells assessed as reduction in cell growth incubated for 72 hrs by CellTiter-Glo assay. It counts as functional, cell-based. Particulars: NCI-H1299, 72 h. In a few lines:
(§2)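 Cells (H1299 in RPMI 1640; HCT116 and A375 in DMEM; 10% FBS, 37 °C, 5% CO2) plated at 2000 per well, left 24 h, then exposed to ten concentrations or DMSO for 72 h. CellTiter-Glo added, 30 min at room temperature in dark, luminescence read. IC50 fitted from triplicate experiments.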

The test system of another experiment is HCT-116. The experiment is described as follows: Antiproliferative activity against human HCT116 cells assessed as reduction in cell growth incubated for 72 hrs by CellTiter-Glo assay. Type of experiment: functional, cell-based. The settings on record: HCT-116, 72 h. The gist of the method:
as §2
Background: In ATP-based viability assays light output follows the ATP content of the culture.

In a further experiment the test system is A-375. The experiment is described as follows: Antiproliferative activity against human A375 cells assessed as reduction in cell growth incubated for 72 hrs by CellTiter-Glo assay. It counts as functional, cell-based. Particulars: A-375, 72 h. In a few lines:
as §2

By AC50 is commonly meant the midpoint of the concentration-response curve, whichever way the signal moves. Turning to `O=C(CCSC(=S)NCc1cccnc1)c1c[nH]c2nc(Cl)ccc12`, the AC50 entry on Pyruvate kinase PKM [1] is reported as “Not Active”. Moreover, the “%max” value at Pyruvate kinase PKM [2] is “inactive”.

For orientation: IC50 means the concentration that gives 50% inhibition. With `O=C(CCSC(=S)NCc1cccnc1)c1cn(C2CCC2)c2ncccc12`, at Pyruvate kinase PKM [1] (read-out: AC50), the AC50 was found to be 3.93 µM. On Pyruvate kinase PKM [2], the %max was 93%. The figures for the IC50 in the experiment on NCI-H1299, in the experiment on HCT-116 and with A-375 were 4.2 µM, 3.52 µM and 1.34 µM, respectively.

As for `O=C(CCSC(=S)NCc1cccnc1)c1cnn2ccccc12`, on Pyruvate kinase PKM [1] (read-out: AC50), the concentration at half-maximal activity (AC50) was greater than 20 µM. In addition, at Pyruvate kinase PKM [2], the %max turned out to be 23%.

Turning to `O=C(CCSC(=S)NCc1cccnc1)c1cn(-c2cccs2)c2ncccc12`, on Pyruvate kinase PKM [1], the AC50 result is reported as “Not Active”. Further, the “%max” value at Pyruvate kinase PKM [2] was “inactive”.

With `C#Cc1ccnc2[nH]cc(C(=O)CCSC(=S)NCc3cccnc3)c12`, the half-maximal activity concentration (AC50) on Pyruvate kinase PKM [1] (read-out: AC50) is greater than 20 µM. In addition, the %max at Pyruvate kinase PKM [2] stood at 24%.

As to `O=C(CCSC(=S)NCc1cccnc1)c1cn(-c2ccccc2)c2ncccc12`, on Pyruvate kinase PKM [1] (read-out: AC50), the AC50 came out at 2.5 µM. Besides, the %max on Pyruvate kinase PKM [2] is 77%. The IC50 was determined as 10 µM in the experiment on NCI-H1299, 5.36 µM in the experiment with HCT-116 and 3.86 µM in the experiment on A-375.

Consider `Cc1ccc2c(C(=O)CCSC(=S)NCc3cccnc3)c[nH]c2n1`, for which, on Pyruvate kinase PKM [1], the half-maximal activity concentration (AC50) result is “Not Active”. For the same molecule, the “%max” value on Pyruvate kinase PKM [2] was “inactive”.

As for `O=C(CCSC(=S)NCc1cccnc1)c1c[nH]c2ncc(-c3ccc(Cl)cc3)cc12`, the AC50 on Pyruvate kinase PKM [1] (read-out: AC50) is greater than 20 µM. Besides, the “%max” value at Pyruvate kinase PKM [2] was “inactive”.

For the molecule `O=C(CCSC(=S)NCc1cccnc1)c1cn(C2CC2)c2ncccc12`, on Pyruvate kinase PKM [1] (read-out: AC50), the AC50 was found to be 4.56 µM. The %max at Pyruvate kinase PKM [2] was 42%. For the same molecule, the IC50 in the experiment with NCI-H1299 was 9.51 µM; in the experiment with HCT-116, 0.84 µM; with A-375, 0.21 µM.

For `O=C(CCSC(=S)NCc1cccnc1)c1cnn2ncccc12`, the concentration at half-maximal activity (AC50) on Pyruvate kinase PKM [1] (read-out: AC50) came out at 0.22 µM. Further, the %max at Pyruvate kinase PKM [2] turned out to be 44%. Moreover, the IC50 in the experiment on NCI-H1299 was found to be 1.76 µM; with HCT-116 it was 1.52 µM; in the experiment with A-375, 0.33 µM.

For the molecule `O=C(CCSC(=S)NCc1cccnc1)c1c[nH]c2ncccc12`, the %max at Pyruvate kinase PKM [2] worked out at 113%. In addition, the concentration for half-maximal inhibition (IC50) was 3.68 µM in the experiment on NCI-H1299, 3.09 µM with HCT-116 and 1.03 µM in the experiment on A-375.

For the molecule `O=C(CCSC(=S)NCc1cccnc1)c1c[nH]c2nccc(C3CC3)c12`, the AC50 entry on Pyruvate kinase PKM [1] is “Not Active”. On Pyruvate kinase PKM [2], the “%max” value is “inactive”.

In the case of `O=C(CCSC(=S)NCc1cccnc1)c1c[nH]c2nccc(Br)c12`, the AC50 on Pyruvate kinase PKM [1] (read-out: AC50) was 0.61 µM. The %max on Pyruvate kinase PKM [2] turned out to be 83%. In addition, the figures for the IC50 with NCI-H1299, in the experiment on HCT-116 and in the experiment with A-375 were greater than 10 µM, 4.9 µM and 1.99 µM, respectively.

For `O=C(CCSC(=S)NCc1cccnc1)c1c[nH]c2nccc(-c3ccccc3)c12`, the half-maximal activity concentration (AC50) on Pyruvate kinase PKM [1] (read-out: AC50) was 2.17 µM. The %max on Pyruvate kinase PKM [2] was 28%.

As for `O=C(CCSC(=S)NCc1cccnc1)c1c[nH]c2ncc(Cl)cc12`, the AC50 at Pyruvate kinase PKM [1] (read-out: AC50) amounted to 0.18 µM. In addition, the %max on Pyruvate kinase PKM [2] was found to be 71%. The IC50 was 8.87 µM in the experiment on NCI-H1299, 6.16 µM in the experiment on HCT-116 and 3.38 µM in the experiment on A-375.

In the case of `O=C(CCSC(=S)NCc1cccnc1)c1c(-c2ccccc2)nn2ncccc12`, on Pyruvate kinase PKM [1] (read-out: AC50), the AC50 was determined as 0.45 µM. Also, the %max on Pyruvate kinase PKM [2] is 148%. Moreover, the values for the IC50 in the experiment with NCI-H1299, in the experiment with HCT-116 and with A-375 were greater than 10 µM, 9.08 µM and 2.77 µM, respectively.

Take `O=C(CCSC(=S)NCc1cccnc1)c1c[nH]c2nccc(Cl)c12`: on Pyruvate kinase PKM [1] (read-out: AC50), the AC50 amounted to 1.14 µM. Further, the %max on Pyruvate kinase PKM [2] came out at 122%. Further, the results for the IC50 in the experiment with NCI-H1299, with HCT-116 and in the experiment on A-375 were 2.5 µM, 2.06 µM and 0.41 µM, respectively.

Turning to `Cn1cc(C(=O)CCSC(=S)NCc2cccnc2)c2cccnc21`, the AC50 on Pyruvate kinase PKM [1] (read-out: AC50) was determined as 4.35 µM. The %max at Pyruvate kinase PKM [2] was found to be 114%. In addition, the figures for the IC50 in the experiment on NCI-H1299, in the experiment with HCT-116 and with A-375 were 2.09 µM, 0.94 µM and 0.29 µM, respectively.
